These results are taken from ChEMBL document CHEMBL1135468 (J Med Chem, 2002).

Assay [1] deals with T1, Oxytocin receptor (Homo sapiens, UniProt P30559).
T1 sequence (P30559 whole entry): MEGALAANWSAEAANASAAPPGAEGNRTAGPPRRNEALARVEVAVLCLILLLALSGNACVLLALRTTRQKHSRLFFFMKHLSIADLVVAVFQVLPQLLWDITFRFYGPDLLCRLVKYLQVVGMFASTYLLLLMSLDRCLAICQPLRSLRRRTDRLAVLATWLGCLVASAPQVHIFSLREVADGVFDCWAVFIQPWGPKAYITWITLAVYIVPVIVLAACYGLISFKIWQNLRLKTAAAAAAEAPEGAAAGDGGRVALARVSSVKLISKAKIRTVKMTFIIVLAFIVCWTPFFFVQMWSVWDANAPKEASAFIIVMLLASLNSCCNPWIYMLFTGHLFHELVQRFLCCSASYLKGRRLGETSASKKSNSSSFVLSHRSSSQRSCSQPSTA
Kind of assay: Binding affinity for human oxytocin receptor.

Assay [2] concerns the target Vasopressin V1a receptor (Homo sapiens, UniProt P37288). As to the kind of experiment: Binding affinity for human Vasopressin V1a receptor.
Assay [3] deals with T2, Vasopressin V1b receptor (Homo sapiens, UniProt P47901).
T2 sequence (P47901 whole entry): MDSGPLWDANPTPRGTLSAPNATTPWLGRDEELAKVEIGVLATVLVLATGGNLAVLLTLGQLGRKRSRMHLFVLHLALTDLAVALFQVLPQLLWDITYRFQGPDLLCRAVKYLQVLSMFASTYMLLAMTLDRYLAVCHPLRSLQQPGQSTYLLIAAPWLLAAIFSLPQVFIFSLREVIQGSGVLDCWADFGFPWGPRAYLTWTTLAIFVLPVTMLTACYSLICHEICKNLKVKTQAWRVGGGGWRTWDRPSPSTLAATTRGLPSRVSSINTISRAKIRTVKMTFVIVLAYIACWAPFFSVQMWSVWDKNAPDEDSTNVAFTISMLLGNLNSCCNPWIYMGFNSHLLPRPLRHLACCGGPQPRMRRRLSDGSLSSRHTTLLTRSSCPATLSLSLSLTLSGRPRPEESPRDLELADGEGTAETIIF
Kind of assay: Binding affinity towards human Vasopressin V1b receptor. The method in brief:
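Competition binding on membranes from CHO cells stably expressing one human receptor, butyrate-treated (5 mM, overnight). Radioligands: OT, 200-250 pM [125I]OTA or 120-180 pM [125I]HO-LVA; V1a, 40-60 pM [125I]HO-LVA; V1b, 1-3 nM [3H]AVP. Competitor 1 pM-1 µM; nonspecific with 1 µM unlabeled ligand; 1 h, 30 °C. Ki by nonlinear least-squares, ≥3 experiments in triplicate.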

The target of assay [4] is Vasopressin V2 receptor (Homo sapiens, UniProt P30518). As to the kind of experiment: Binding affinity towards human Vasopressin V2 receptor. The method in brief: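 Human V2 receptor stably expressed in CHO cells, butyrate-treated (5 mM, overnight); membranes at 5-10 µg protein/assay competed against 1-3 nM [3H]AVP. Fluorescent ligand ranged 1 pM-1 µM; nonspecific binding defined with 1 µM unlabeled ligand. Incubation 1 h at 30 °C. Ki from nonlinear least-squares fit of two independent experiments, each run in triplicate.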
Vasopressin V2 receptor, sequence (P30518 whole entry): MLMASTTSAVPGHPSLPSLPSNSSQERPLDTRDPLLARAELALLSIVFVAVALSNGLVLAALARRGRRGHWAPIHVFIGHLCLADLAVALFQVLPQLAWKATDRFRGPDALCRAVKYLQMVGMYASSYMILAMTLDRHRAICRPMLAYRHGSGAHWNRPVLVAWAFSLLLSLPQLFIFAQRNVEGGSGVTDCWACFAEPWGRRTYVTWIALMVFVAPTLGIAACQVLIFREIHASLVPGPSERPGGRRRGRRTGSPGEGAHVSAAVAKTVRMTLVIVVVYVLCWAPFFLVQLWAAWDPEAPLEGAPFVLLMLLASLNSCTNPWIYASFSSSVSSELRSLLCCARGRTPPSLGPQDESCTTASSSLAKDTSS

*1 amine or outer side, *2 acyl side, *3 side chain or, on linkers, in order; H or OH if unused. Where a SMILES comes first, the peptide text is derived from it. Bridges are numbered along the chain shown (N, C = ends). [ ]: non-standard residue; d: D form. The star is where a group is joined. 6FAM = O=C1OC2(c3ccc(O)cc3Oc3cc(O)ccc32)c2cc(C(=O)*)ccc21; X4 = O=C(CC1(S[*:2])CCCCC1)[*:1]; X1 = O=C([C@@H](O)CS[*:2])[*:1]; Orn = NCCC[C@H](N)C(=O)O; Mpa = O=C(O)CCS

For orientation: Ki means a dissociation constant, usually derived from enzyme kinetics or from competition with a known ligand.

Vasopressin V1a receptor, sequence (P37288 whole entry): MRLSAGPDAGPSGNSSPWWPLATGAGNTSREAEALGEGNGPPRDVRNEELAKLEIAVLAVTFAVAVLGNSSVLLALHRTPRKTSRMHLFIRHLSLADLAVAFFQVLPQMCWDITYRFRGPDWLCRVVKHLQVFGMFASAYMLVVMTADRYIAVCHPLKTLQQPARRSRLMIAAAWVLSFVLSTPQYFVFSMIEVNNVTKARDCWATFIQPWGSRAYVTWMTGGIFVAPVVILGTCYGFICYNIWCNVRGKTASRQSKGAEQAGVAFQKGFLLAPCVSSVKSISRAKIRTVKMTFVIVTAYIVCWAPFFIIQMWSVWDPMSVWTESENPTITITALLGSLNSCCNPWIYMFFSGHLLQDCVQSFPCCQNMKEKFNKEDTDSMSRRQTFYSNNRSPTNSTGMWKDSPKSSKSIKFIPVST

For the compound `CC[C@H](C)[C@@H]1NC(=O)[C@@H](Cc2ccc(O)cc2)NC(=O)CC2(CCCCC2)SSC[C@@H](C(=O)N2CCC[C@H]2C(=O)N[C@@H](CCCNC(=O)c2ccc3c(c2)C2(OC3=O)c3ccc(O)cc3Oc3cc(O)ccc32)C(=O)O)NC(=O)[C@H](CC(N)=O)NC(=O)[C@H]([C@@H](C)O)NC1=O`, the Ki is 0.126 µM in assay [1], 0.656 µM in assay [2], > 1 µM in assay [3] and > 10 µM in assay [4].

`CC[C@H](C)[C@@H]1NC(=O)[C@H](Cc2ccc(O)cc2)NC(=O)[C@@H](O)CSSC[C@@H](C(=O)N2CCC[C@H]2C(=O)N[C@@H](CCCCNC(=O)c2ccc3c(c2)C2(OC3=O)c3ccc(O)cc3Oc3cc(O)ccc32)C(=O)NCC(N)=O)NC(=O)[C@H](CC(N)=O)NC(=O)[C@H](CCC(N)=O)NC1=O` (YIQNCPK(6FAM)G-NH2; linker N-5 via X1): the values for the Ki in assay [1], in assay [2] and in assay [3] were 0.00034 µM, 0.0137 µM and 0.066 µM, respectively.

Turning to `CC[C@H](C)[C@@H]1NC(=O)[C@H](Cc2ccc(O)cc2)NC(=O)CCSSC[C@@H](C(=O)N2CCC[C@H]2C(=O)N[C@@H](CCCCNC(=O)c2ccc3c(c2)C2(OC3=O)c3ccc(O)cc3Oc3cc(O)ccc32)C(=O)NCC(N)=O)NC(=O)[C@H](CC(N)=O)NC(=O)[C@H](CCC(N)=O)NC1=O` ([Mpa]YIQNCPK(6FAM)G-NH2; disulfide 1-6), the Ki in assay [1] is 0.00029 µM; in assay [2] it was 0.057 µM; in assay [3] it was 0.124 µM; in assay [4] it was > 10 µM.

`CC[C@H](C)[C@@H]1NC(=O)[C@H](Cc2ccc(O)cc2)NC(=O)[C@@H](O)CSSC[C@@H](C(=O)N2CCC[C@H]2C(=O)N[C@@H](CCCNC(=O)c2ccc3c(c2)C2(OC3=O)c3ccc(O)cc3Oc3cc(O)ccc32)C(=O)NCC(N)=O)NC(=O)[C@H](CC(N)=O)NC(=O)[C@H](CCC(N)=O)NC1=O` (YIQNCP[Orn](6FAM)G-NH2; linker N-5 via X1): the Ki was determined as 0.00018 µM in assay [1], 0.0122 µM in assay [2] and 0.126 µM in assay [3].

For the compound `CC[C@H](C)[C@@H]1NC(=O)[C@H](Cc2ccc(O)cc2)NC(=O)CCSSC[C@@H](C(=O)N2CCC[C@H]2C(=O)N[C@@H](CCCNC(=O)c2ccc3c(c2)C2(OC3=O)c3ccc(O)cc3Oc3cc(O)ccc32)C(=O)NCC(N)=O)NC(=O)[C@H](CC(N)=O)NC(=O)[C@H](CCC(N)=O)NC1=O` ([Mpa]YIQNCP[Orn](6FAM)G-NH2; disulfide 1-6), the Ki is 0.00025 µM in assay [1], 0.107 µM in assay [2], 0.393 µM in assay [3] and > 10 µM in assay [4].

As for `CC[C@H](C)[C@@H]1NC(=O)[C@H](Cc2ccc(OC)cc2)NC(=O)CC2(CCCCC2)SSC[C@@H](C(=O)N2CCC[C@H]2C(=O)N[C@@H](CCCN)C(=O)N[C@@H](Cc2ccc(O)cc2)C(N)=O)NC(=O)[C@H](CC(N)=O)NC(=O)[C@H]([C@@H](C)O)NC1=O` (Y(Me)ITNCP[Orn]Y-NH2; linker N-5 via X4), the Ki in assay [1] is 0.00021 µM; in assay [2], 0.0039 µM; in assay [3], > 10 µM; in assay [4], 0.93 µM.
